The record followed here is ChEMBL document CHEMBL1781977, “Design and synthesis of 3,5-diarylisoxazole derivatives as novel class of anti-hyperglycemic and lipid lowering agents” (Bioorg Med Chem, 2009).

The source made the active and inactive calls. The rule behind the calls is not given here.

In test [1] the target is T1, Tyrosine-protein phosphatase non-receptor type 1 (Homo sapiens, UniProt P18031).
T1 sequence (P18031 whole entry): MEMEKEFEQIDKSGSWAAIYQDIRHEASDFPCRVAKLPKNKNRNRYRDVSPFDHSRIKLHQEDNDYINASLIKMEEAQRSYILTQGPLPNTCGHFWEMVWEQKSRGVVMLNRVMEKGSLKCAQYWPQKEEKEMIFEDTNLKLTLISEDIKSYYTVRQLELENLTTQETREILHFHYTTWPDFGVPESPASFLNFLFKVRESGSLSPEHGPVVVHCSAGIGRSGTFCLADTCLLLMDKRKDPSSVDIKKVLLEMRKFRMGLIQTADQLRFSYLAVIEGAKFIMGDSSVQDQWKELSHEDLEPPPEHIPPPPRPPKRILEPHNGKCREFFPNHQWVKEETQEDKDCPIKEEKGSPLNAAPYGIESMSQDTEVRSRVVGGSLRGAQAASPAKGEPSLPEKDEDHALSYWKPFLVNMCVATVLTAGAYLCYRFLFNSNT
The experiment in a line: Inhibition of protein tyrosine phosphatase-1B at 10 uM incubated for 10 mins using pNPP substrate in absence of Triton X-100 by modified Goldstein method. A digest of the protocol: (§1)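 PTP-1B: compound preincubated 10 min with enzyme, with or without 0.01% Triton X-100. Then 10 mM pNPP in 50 mM HEPES pH 7.0 with 1 mM DTT and 2 mM EDTA, 30 min at 37 °C. Stopped with 0.1 N NaOH; absorbance read at 410 nm. p-Nitrophenolate calculated using ε 1.78 × 10⁴ M⁻¹cm⁻¹. Sodium orthovanadate used as reference.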

The subject of test [2] is Rattus norvegicus. The experiment in a line: Antihyperglycemic activity against sucrose challenged streptozotocin-induced diabetic Sprague-Dawley albino rat assessed as reduction in blood glucose level at 100 mg/kg, po administered 30 mins before sucrose challenge measured after 24 hrs. The class given is functional. The gist of the method:
(§2)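 Male Sprague Dawley rats, 160 ± 20 g, fasted overnight, given streptozotocin 60 mg/kg ip in 100 mM citrate pH 4.5. Rats with glucose 144–270 mg/dl at 48 h count as diabetic, 5–6 per group. Dosed 100 mg/kg orally in 1.0% gum acacia. Sucrose 2.5 g/kg given 30 min later. Glucose read at 30–300 min and 24 h. Non-responders excluded.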

Test [3] deals with Rattus norvegicus. As to the kind of experiment: Antihyperglycemic activity against sucrose challenged streptozotocin-induced diabetic Sprague-Dawley albino rat assessed as reduction in blood glucose level at 100 mg/kg, po administered 30 mins before sucrose challenge measured after 5 hrs. It is filed as functional. A digest of the protocol: as §2
Test [4] deals with Rattus norvegicus. As to the kind of experiment: Antihyperglycemic activity in Charles Foster/Wistar albino rat assessed as reduction in blood glucose level at 100 mg/kg, po administered 30 mins before sucrose challenge. The class given is functional. A digest of the protocol:
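Male Charles Foster/Wistar rats, 160 ± 20 g, fasted 16 h; animals with glucose 60–80 mg/dl used, 5–6 per group. Given 100 mg/kg orally as suspension in 1.0% gum acacia (controls vehicle alone). Sucrose 10.0 g/kg orally 30 min later. Glucometer readings at 30, 60, 90, 120 min. Percent activity derived from AUC of treated versus control groups.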

The target of test [5] is T1, Tyrosine-protein phosphatase non-receptor type 1. The experiment in a line: Inhibition of protein tyrosine phosphatase-1B at 10 uM incubated for 10 mins using pNPP substrate in presence of 0.01% Triton X-100 by modified Goldstein method. A digest of the protocol: as §1
The target in test [6] is T2, Tyrosine-protein phosphatase non-receptor type 1 (Homo sapiens) (UniProt P18031).
T2 sequence (whole entry): T1 sequence (P18031 whole entry)
As to the kind of experiment: Inhibition of protein tyrosine phosphatase-1B at 10 uM incubated for 10 mins using pNPP substrate by modified Goldstein method. Also on record: Activity: scale not given: the % may be the effect or the level left. The gist of the method: as §1

The species named for a further test is Mus musculus. The experiment in a line: Antihyperglycemic activity in C57BL/Ks db/db mouse assessed as reduction in blood glucose level measured after 3 days relative to control. The class given is functional.
Test [7] has as its target Dipeptidyl peptidase 4 (Homo sapiens) (UniProt P27487). As to the kind of experiment: Inhibition of DPP4 assessed as rate of substrate cleavage using Gly-Pro-AMC substrate by spectrofluorometry. The gist of the method: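 DPP-IV activity read by fluorescence at 37 °C, excitation 355 nm and emission 460 nm. Initial rate calculated over the first 15 min as increase in fluorescence intensity.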

Dipeptidyl peptidase 4 (Homo sapiens), sequence (P27487 whole entry, looked up): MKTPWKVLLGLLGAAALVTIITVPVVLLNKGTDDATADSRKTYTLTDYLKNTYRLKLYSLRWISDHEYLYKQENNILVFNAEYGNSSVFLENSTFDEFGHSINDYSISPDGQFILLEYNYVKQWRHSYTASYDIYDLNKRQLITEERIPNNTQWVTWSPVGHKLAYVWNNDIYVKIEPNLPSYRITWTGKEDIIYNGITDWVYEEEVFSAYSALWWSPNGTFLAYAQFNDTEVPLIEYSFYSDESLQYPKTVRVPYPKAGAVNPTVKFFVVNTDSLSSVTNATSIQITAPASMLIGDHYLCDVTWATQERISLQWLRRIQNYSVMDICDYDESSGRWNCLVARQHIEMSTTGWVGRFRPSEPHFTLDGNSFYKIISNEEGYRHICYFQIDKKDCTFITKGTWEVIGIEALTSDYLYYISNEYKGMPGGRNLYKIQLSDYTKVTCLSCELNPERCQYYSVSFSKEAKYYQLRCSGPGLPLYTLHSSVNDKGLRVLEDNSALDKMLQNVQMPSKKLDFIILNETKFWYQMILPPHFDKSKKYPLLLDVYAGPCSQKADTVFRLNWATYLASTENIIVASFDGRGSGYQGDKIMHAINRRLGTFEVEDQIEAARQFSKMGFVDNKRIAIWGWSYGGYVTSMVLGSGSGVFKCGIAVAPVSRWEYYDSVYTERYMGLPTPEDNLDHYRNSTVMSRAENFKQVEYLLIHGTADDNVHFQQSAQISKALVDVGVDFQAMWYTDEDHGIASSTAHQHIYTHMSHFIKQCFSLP

The term IC50 denotes the concentration that inhibits the measured activity by half. As usually defined, the inhibition in vivo is the relative decrease from the control value, in per cent. In the case of `COc1ccc(-c2cc(-c3ccccc3)no2)c(OCCCC(=O)O)c1`, the IC50 was 22.3 µM in test [1] and 22.4 µM in test [5]. Further, the inhibition in vivo at 100 mg/kg stood at 14.2% with Rattus norvegicus [2], 14.9% with Rattus norvegicus [3] and 14.2% with Rattus norvegicus [4]. The same compound gave an Activity in test [6] of 24.4%.

The inhibition is the change of the read-out against control, counted positive when it falls. On to `COc1ccc(-c2cc(-c3ccccc3)no2)c(OCCN(C)C)c1`, for which the concentration for half-maximal inhibition (IC50) in test [1] is 24.2 µM; in test [5], 24.3 µM. Also, the inhibition in vivo at 100 mg/kg amounted to 15.9% with Rattus norvegicus [2], 15.3% in the test on Rattus norvegicus [3] and 16.8% with Rattus norvegicus [4]. This compound also gave an inhibition in test [6] of 33.5%.

`CCOC(=O)COc1cc(OC)ccc1-c1cc(-c2ccccc2)no1`: the concentration for half-maximal inhibition (IC50) in test [1] was 5.25 µM; in test [5] it was 5.35 µM. Besides, the inhibition in vivo at 100 mg/kg in the test with Rattus norvegicus [4] worked out at 10.4%. The compound also had an inhibition in test [6] of 79.3%.

On to `COc1ccc(-c2cc(-c3ccccc3)no2)c(OCC2CO2)c1` (stereo not drawn), for which the IC50 was determined as 31.1 µM in test [1] and 31.3 µM in test [5]. Further, the inhibition in vivo at 100 mg/kg in the test on Rattus norvegicus [4] was found to be 10.7%. Further, the Activity in test [6] was found to be 11.8%.

For the compound `COc1ccc(Cl)cc1C(=O)NCCc1ccc(S(=O)(=O)NC(=O)NC2CCCCC2)cc1` [GLYBURIDE], the inhibition in vivo at 100 mg/kg with Rattus norvegicus [3] turned out to be 32.8%; in the test with Rattus norvegicus [4] it was 33.9%. Also, in the test filed under Mus musculus, the “inhibition (INH)” value is recorded as 13.6%.

On to `COc1ccc(-c2cc(-c3ccccc3)no2)c(OCC(=O)O)c1`, for which the IC50 in test [1] is 9.1 µM; in test [5], 9.3 µM. The inhibition in vivo at 100 mg/kg with Rattus norvegicus [4] was 11.7%. The same compound yielded an Activity in test [6] of 75.2%.

Regarding `CCN(CC)CCCOc1cc(OC)ccc1-c1cc(-c2ccccc2)no1`, the IC50 amounted to 28 µM in test [1] and 28.2 µM in test [5]. The figures for the inhibition in vivo at 100 mg/kg with Rattus norvegicus [2], in the test on Rattus norvegicus [3] and in the test on Rattus norvegicus [4] were 9.2%, 7.8% and 14.3%, respectively. In test [6], this compound showed an inhibition of 21.8%.

For the compound `CCCCN(C)CCCOc1cc(OC)ccc1-c1cc(-c2ccccc2)no1`, the IC50 in test [1] came out at 37.3 µM; in test [5] it was 37.5 µM. The inhibition in vivo at 100 mg/kg amounted to 14.2% in the test with Rattus norvegicus [2], 12.6% with Rattus norvegicus [3] and 15% in the test on Rattus norvegicus [4]. For the same compound, in test [6], the inhibition stood at 14.4%.

For `COc1ccc(-c2cc(-c3ccccc3)no2)c(OCCCN2CCCC2)c1`, the values for the IC50 in test [1] and in test [5] were 3.5 µM and 3.46 µM, respectively. Moreover, the inhibition in vivo at 100 mg/kg in the test on Rattus norvegicus [2] came out at 11.2%; in the test on Rattus norvegicus [3], 13.4%; in the test on Rattus norvegicus [4] it was 21.2%. Also, the inhibition entry in test [7] is “inactive”. In addition, the inhibition in test [6] turned out to be 82.7%.

For the compound `COc1ccc(-c2cc(-c3ccccc3)no2)c(OCCN2CCOCC2)c1`, the IC50 in test [1] was found to be 2.5 µM; in test [5], 2.61 µM. In the test on Rattus norvegicus [4], the inhibition in vivo at 100 mg/kg is 2.8%. In test [6], this compound registered an inhibition of 82.9%.

Turning to `COc1ccc(-c2cc(-c3ccccc3)no2)c(OCCCN2CCCCC2)c1`, the values for the IC50 in test [1] and in test [5] were 4.4 µM and 4.42 µM, respectively. Besides, the inhibition in vivo at 100 mg/kg with Rattus norvegicus [2] came out at 15%; with Rattus norvegicus [3] it was 14.7%; in the test on Rattus norvegicus [4], 20.8%. Besides, the inhibition entry in test [7] was “inactive”. Further, in test [6], the inhibition was found to be 89.5%.

Consider `CN(C)C(=N)NC(=N)N` [METFORMIN], for which the figures for the inhibition in vivo at 100 mg/kg with Rattus norvegicus [2] and in the test with Rattus norvegicus [4] were 20.2% and 12.9%, respectively. For the same compound, the “inhibition (INH)” value in the test listed under Mus musculus worked out at 11.2%.

Take `COc1ccc(-c2cc(-c3ccccc3)no2)c(OCCN(C(C)C)C(C)C)c1`: the IC50 in test [1] was 5.5 µM; in test [5] it was 5.44 µM. The inhibition in vivo at 100 mg/kg amounted to 9.7% in the test on Rattus norvegicus [2], 11.4% in the test on Rattus norvegicus [3] and 21.7% with Rattus norvegicus [4]. In addition, the inhibition result in test [7] is “inactive”. For the same compound, in test [6], the inhibition came to 89.4%.

In the case of `COc1ccc(-c2cc(-c3ccccc3)no2)c(OCCCN(C)C)c1`, the IC50 in test [1] and in test [5] was 25.3 µM throughout. Besides, the inhibition in vivo at 100 mg/kg in the test with Rattus norvegicus [4] is 11.8%. In test [6], the inhibition amounted to 22.3%.

On to `CCN(CC)CC(O)COc1cc(OC)ccc1-c1cc(-c2ccccc2)no1` (stereo not drawn), for which the IC50 in test [1] worked out at 4.3 µM; in test [5], 6.89 µM. The inhibition in vivo at 100 mg/kg is 11.4% with Rattus norvegicus [2], 11.6% with Rattus norvegicus [3] and 13.8% in the test with Rattus norvegicus [4]. For the same compound, the Activity in test [6] was determined as 82.8%.

Turning to `Cc1ccc(S(=O)(=O)NC(=O)NN2CC3CCCC3C2)cc1` (stereo not drawn) [GLICLAZIDE], the inhibition in vivo at 100 mg/kg in the test on Rattus norvegicus [3] turned out to be 27.7%; in the test on Rattus norvegicus [4], 44.8%. For the same compound, in the test filed under Mus musculus, the “inhibition (INH)” value amounted to 17.4%.

Regarding `COc1ccc(-c2cc(-c3ccccc3)no2)c(OCC(O)CN2CCCCC2)c1` (stereo not drawn), the IC50 in test [1] is 6.8 µM; in test [5], 3.31 µM. For the same compound, the figures for the inhibition in vivo at 100 mg/kg in the test on Rattus norvegicus [2], with Rattus norvegicus [3] and in the test with Rattus norvegicus [4] were 16.8%, 15.8% and 17%, respectively. This compound had an Activity in test [6] of 85.9%.

As to `CCOC(=O)CCCOc1cc(OC)ccc1-c1cc(-c2ccccc2)no1`, the IC50 in test [1] and in test [5] was 26.7 µM throughout. In the test on Rattus norvegicus [4], the inhibition in vivo at 100 mg/kg amounted to 4.6%. The compound further yielded an inhibition in test [6] of 20.1%.

For `COc1ccc(-c2cc(-c3ccccc3)no2)c(O)c1`, the IC50 in test [1] was determined as 27.5 µM; in test [5], 27.6 µM. For the same compound, the inhibition in vivo at 100 mg/kg in the test on Rattus norvegicus [4] came to 9.8%. In test [6], the inhibition was found to be 21.8%.

`COc1ccc(-c2cc(-c3ccccc3)no2)c(OCCCCl)c1`: the results for the IC50 in test [1] and in test [5] were 56.8 µM and 56.9 µM, respectively. In addition, the inhibition in vivo at 100 mg/kg in the test with Rattus norvegicus [4] came to 9.24%. In test [6], this compound returned an inhibition of 9%.
